ChEMBL document CHEMBL3098077, “Discovery of novel antitumor dibenzocyclooctatetraene derivatives and related biphenyls as potent inhibitors of NF-κB signaling pathway” (Bioorg Med Chem, 2014)
Active and inactive are the calls of the source. The calls are words filed in the database; no cut-off is given here.

Experiments:
[1] = system: RAW264.7; test: Inhibition of LPS-induced NF-kappaB activation in mouse RAW264.7 cells at 20 uM treated 30 mins before LPS challenge measured after 6 hrs by luciferase reporter gene assay; assay type: cell-based
[2] = system: RAW264.7; test: Antinflammatory activity in mouse RAW264.7 cells assessed as inhibition of LPS-induced nitric oxide production at 20 uM treated 30 mins before LPS challenge measured after 18 hrs by Griess assay; assay type: functional, cell-based
Outline: (§1)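 RAW264.7 cells seeded in dishes, attached overnight, pretreated 30 min with compound (test compound at 0.6, 1.25 and 2.5 μM; reference inhibitor at 20 μM), then stimulated with LPS 1 μg/mL for 18 h. Medium collected and centrifuged; supernatant nitrite reacted with Griess reagents I and II, absorbance read at 540 nm as measure of NO.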

[3] = (§2) Inhibition of LPS-induced NF-kappaB activation in mouse RAW264.7 cells treated 30 mins before LPS challenge measured after 6 hrs by luciferase reporter gene assay; assay type: cell-based
Outline: (§3)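 RAW264.7 cells stably carrying an NF-κB-driven firefly luciferase reporter, seeded at 10^4 cells/well and attached overnight. Pretreated 30 min with compound, then stimulated with LPS 1 μg/mL for 6 h; cells lysed and luciferase activity measured. Compounds screened at 10 μM; those above 98% inhibition were tested at serial concentrations for IC50, alongside BAY 11-7082 as positive control.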

[4] = system: A549; test: Cytotoxicity against human A549 cells by SRB assay; assay type: functional
Outline: (§4)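 SRB growth assay; GI50 taken as molar concentration giving 50% tumor cell growth inhibition. Paclitaxel run as positive control. KBvin is a P-gp-expressing epidermoid carcinoma of the nasopharynx line.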

[5] = system: KB; test: Cytotoxicity against human KB cells by SRB assay; assay type: functional; outline: as §4
[6] = Cytotoxicity against human KBVIN cells by SRB assay; assay type: functional; outline: as §4
[7] = system: DU-145; test: Cytotoxicity against human DU145 cells by SRB assay; assay type: functional; outline: as §4
[8] = system: RAW264.7; test: Inhibition of NF-kappaB-mediated IkappaBalpha degradation in LPS-induced mouse RAW264.7 cells treated 30 mins before LPS challenge measured after 15 mins by Western blot analysis; assay type: cell-based
Outline: (§5)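 RAW264.7 cells in dishes, attached overnight, pretreated 30 min with compound (test compound at 2.5, 5, 10 μM; reference inhibitor at 20 μM), then given LPS 1 μg/mL for 15 min. Total protein in RIPA buffer with protease/phosphatase inhibitors, used for IκB-α; nuclear extract used for p65. Western blot: SDS-PAGE, PVDF, primary antibody overnight at 4 °C, peroxidase secondary 1 h at room temperature, chemiluminescence.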

[9] = biological target: Transcription factor p65 (Mus musculus) (UniProt Q04207); test: Inhibition of LPS-induced NF-kappaB p65 translocation into nucleus in mouse RAW264.7 cells treated 30 mins before LPS challenge measured after 15 mins by Western blot analysis; assay type: cell-based; outline: as §5
[10] = system: RAW264.7; test: Antinflammatory activity in mouse RAW264.7 cells assessed as inhibition of LPS-induced nitric oxide production at 2.5 uM treated 30 mins before LPS challenge measured after 18 hrs by Griess assay; assay type: functional, cell-based; outline: as §1
[11] = system: RAW264.7; test: Inhibition of LPS-induced NF-kappaB activation in mouse RAW264.7 cells at 10 uM treated 30 mins before LPS challenge measured after 6 hrs by luciferase reporter gene assay; assay type: cell-based; outline: as §3
[12] = system: RAW264.7; test: as §2; assay type: cell-based; outline: as §3

Chain of Transcription factor p65 (Mus musculus) (Q04207 whole entry): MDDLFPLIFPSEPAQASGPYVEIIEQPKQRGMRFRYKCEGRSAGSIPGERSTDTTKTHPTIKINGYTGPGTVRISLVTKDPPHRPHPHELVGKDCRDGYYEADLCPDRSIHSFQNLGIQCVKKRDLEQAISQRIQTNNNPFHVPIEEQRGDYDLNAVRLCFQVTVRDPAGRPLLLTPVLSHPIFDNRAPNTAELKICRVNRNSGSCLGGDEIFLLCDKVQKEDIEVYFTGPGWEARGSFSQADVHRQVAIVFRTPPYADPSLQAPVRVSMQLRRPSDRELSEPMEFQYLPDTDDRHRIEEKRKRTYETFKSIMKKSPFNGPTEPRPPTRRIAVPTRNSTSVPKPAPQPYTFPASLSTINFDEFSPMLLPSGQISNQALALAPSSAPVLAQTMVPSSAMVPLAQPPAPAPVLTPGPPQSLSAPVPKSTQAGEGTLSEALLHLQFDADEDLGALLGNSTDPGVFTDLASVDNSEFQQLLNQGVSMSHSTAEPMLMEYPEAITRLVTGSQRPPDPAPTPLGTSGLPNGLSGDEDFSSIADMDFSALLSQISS

Question: With `Cc1ccc(S(=O)(=O)/C=C/C#N)cc1` as the compound, how does the inhibition [1] read?
Answer: Active

Question: What about the inhibition [2] of the same compound?
Answer: Active

Question: And the IC50 [3]?
Answer: 1.72 µM

Question: For `COc1cc(/C=C(\C)[N+](=O)[O-])c(-c2c(/C=C(\C)[N+](=O)[O-])cc(OC)c(OC)c2OC)cc1OC`, which GI50 [4] is on record?
Answer: 5.23 µM

Question: What about the GI50 [5] of the same compound?
Answer: 13.5 µM

Question: And the GI50 [6]?
Answer: 7.22 µM

Question: And the GI50 [7]?
Answer: 6.75 µM

Question: What about the IC50 [3] of the same compound?
Answer: 2.16 µM

Question: For `COC(=O)c1cc(OC)c(OC)c(OC)c1-c1ccccc1C=C(C#N)C#N`, which GI50 [4] is on record?
Answer: 42 µM

Question: And the GI50 [5]?
Answer: 36.2 µM

Question: What about the GI50 [6] of the same compound?
Answer: 20.6 µM

Question: And the GI50 [7]?
Answer: 21.9 µM

Question: Which results are given for `COc1cc(/C=C/[N+](=O)[O-])c(-c2ccccc2/C=C/[N+](=O)[O-])c(OC)c1OC`?
Answer: GI50 [4]: 3.07 µM; GI50 [5]: 2.58 µM; GI50 [6]: 4.6 µM; GI50 [7]: 2.09 µM; IC50 [3]: 1.78 µM

Question: Which results are given for `CCOC(=O)/C(C#N)=C/c1ccccc1-c1c(/C=C(\C#N)C(=O)OCC)cc(OC)c(OC)c1OC`?
Answer: GI50 [4]: 7.02 µM; GI50 [5]: 6.53 µM; GI50 [6]: 8.45 µM; GI50 [7]: 8.08 µM; IC50 [3]: 3.02 µM

Question: Which results are given for `COC(=O)C1=C/c2cc(OC)c(OC)cc2-c2c(cc(OC)c(OC)c2OC)/C=C\1C(=O)OC`?
Answer: GI50 [4]: > 20 µM; GI50 [5]: > 20 µM; GI50 [6]: > 20 µM; inhibition [7]: inactive

Question: What does the source list for `COc1cc(/C=C(\C)[N+](=O)[O-])c(-c2cc3c(cc2/C=C(\C)[N+](=O)[O-])OCO3)c(OC)c1OC`?
Answer: GI50 [4]: 0.87 µM; GI50 [5]: 0.72 µM; GI50 [6]: 1.27 µM; GI50 [7]: 1.51 µM; IC50 [3]: 0.9 µM

Question: What does the source list for `COc1cc2cc3c(=O)[nH]c(=O)c-3cc3ccccc3c2c(OC)c1OC`?
Answer: GI50 [4]: 2.31 µM; GI50 [5]: 2.67 µM; GI50 [6]: 2.07 µM; GI50 [7]: 2.34 µM; IC50 [3]: 1.02 µM

Question: With `COc1cc2c(c(OC)c1OC)-c1cc3c(cc1/C=C(C(=O)O)\C(C(=O)O)=C/2)OCO3` as the compound, how does the GI50 [4] read?
Answer: > 20 µM

Question: What about the GI50 [5] of the same compound?
Answer: > 20 µM

Question: What about the GI50 [6] of the same compound?
Answer: > 20 µM

Question: And the GI50 [7]?
Answer: > 20 µM

Question: What does the source list for `COc1cc(C=C(C#N)C#N)c(-c2ccccc2C=C(C#N)C#N)c(OC)c1OC`?
Answer: GI50 [4]: > 40 µM; GI50 [5]: > 40 µM; GI50 [6]: > 40 µM; GI50 [7]: > 40 µM

Question: Which GI50 [4] does the source give for `COc1cc(/C=C(\C)[N+](=O)[O-])c(-c2ccccc2/C=C(\C)[N+](=O)[O-])c2c1OCO2` here?
Answer: 13.9 µM

Question: And the GI50 [5]?
Answer: 18 µM

Question: What about the GI50 [6] of the same compound?
Answer: 18.7 µM

Question: And the GI50 [7]?
Answer: 19.8 µM

Question: What about the IC50 [3] of the same compound?
Answer: 0.81 µM

Question: What does the source list for `CCOC(=O)/C(C#N)=C/c1cc(OC)c(OC)cc1-c1c(/C=C(\C#N)C(=O)OCC)cc(OC)c(OC)c1OC`?
Answer: GI50 [4]: 13.8 µM; GI50 [5]: > 36 µM; GI50 [6]: 15.1 µM; GI50 [7]: 13.1 µM; IC50 [3]: 3.75 µM

Question: For `COC(=O)C1=C/c2cc3c(cc2-c2c(cc(OC)c(OC)c2OC)/C=C\1C(=O)OC)OCO3`, which GI50 [4] is on record?
Answer: 14.5 µM

Question: What about the GI50 [5] of the same compound?
Answer: 14 µM

Question: And the GI50 [6]?
Answer: 15.4 µM

Question: For `CCOC(=O)/C(C#N)=C/c1cc2c(cc1-c1c(/C=C(\C#N)C(=O)OCC)cc(OC)c(OC)c1OC)OCO2`, which GI50 [4] is on record?
Answer: > 22 µM

Question: And the GI50 [5]?
Answer: > 22 µM

Question: What about the GI50 [6] of the same compound?
Answer: > 22 µM

Question: And the GI50 [7]?
Answer: > 22 µM

Question: What does the source list for `CCOC(=O)/C(C#N)=C/c1ccccc1-c1c(C(=O)OC)cc(OC)c(OC)c1OC`?
Answer: GI50 [4]: > 40 µM; GI50 [5]: > 40 µM; GI50 [6]: > 40 µM; GI50 [7]: > 40 µM

Question: With `COc1cc2cc3c(=O)[nH]c(=O)c-3cc3cc(OC)c(OC)c(OC)c3c2cc1OC` as the compound, how does the GI50 [4] read?
Answer: 10.1 µM

Question: And the GI50 [5]?
Answer: 10.1 µM

Question: And the GI50 [6]?
Answer: 10.8 µM

Question: What about the GI50 [7] of the same compound?
Answer: 11.3 µM

Question: And the IC50 [3]?
Answer: 0.52 µM

Question: For `COC(=O)c1cc(OC)c(OC)c(OC)c1-c1ccccc1/C=C(\C)[N+](=O)[O-]`, which GI50 [4] is on record?
Answer: 6.2 µM

Question: What about the GI50 [5] of the same compound?
Answer: 6.95 µM

Question: And the GI50 [6]?
Answer: 6.17 µM

Question: What about the GI50 [7] of the same compound?
Answer: 6.56 µM

Question: And the IC50 [3]?
Answer: 1.61 µM

Question: With `CC(=O)O[C@H]1C(=O)[C@@]2(C)[C@H]([C@H](OC(=O)c3ccccc3)[C@]3(O)C[C@H](OC(=O)[C@H](O)[C@@H](NC(=O)c4ccccc4)c4ccccc4)C(C)=C1C3(C)C)[C@]1(OC(C)=O)CO[C@@H]1C[C@@H]2O` [PACLITAXEL] as the compound, how does the GI50 [4] read?
Answer: 0.0076 µM

Question: What about the GI50 [5] of the same compound?
Answer: 0.008 µM

Question: What about the GI50 [6] of the same compound?
Answer: 1.8 µM

Question: What about the GI50 [7] of the same compound?
Answer: 0.006 µM

Question: With `COc1c2c(cc(/C=C(\C)[N+](=O)[O-])c1-c1ccccc1/C=C(\C)[N+](=O)[O-])OCO2` as the compound, how does the GI50 [4] read?
Answer: 4.02 µM

Question: What about the GI50 [5] of the same compound?
Answer: 13.1 µM

Question: And the GI50 [6]?
Answer: 12.3 µM

Question: What about the GI50 [7] of the same compound?
Answer: 5.02 µM

Question: What about the IC50 [3] of the same compound?
Answer: 1.61 µM

Question: Which IC50 [3] does the source give for `COc1cc(/C=C(/C)[N+](=O)[O-])c(-c2ccccc2/C=C(/C)[N+](=O)[O-])c(OC)c1OC` here?
Answer: 0.75 µM

Question: With `COc1cc(/C=C/[N+](=O)[O-])c(-c2cc3c(cc2/C=C/[N+](=O)[O-])OCO3)c(OC)c1OC` as the compound, how does the GI50 [4] read?
Answer: 8.95 µM

Question: What about the GI50 [5] of the same compound?
Answer: 5.49 µM

Question: What about the GI50 [6] of the same compound?
Answer: 8.6 µM

Question: And the GI50 [7]?
Answer: 9.09 µM

Question: And the IC50 [3]?
Answer: 1.72 µM

Question: Which results are given for `COc1cc2cc3c(=O)[nH]c(=O)c-3cc3cc4c(cc3c2c(OC)c1OC)OCO4`?
Answer: inhibition [8]: Dose-dependent effect; GI50 [4]: 1.38 µM; GI50 [5]: 1.47 µM; inhibition [9]: Dose-dependent effect; GI50 [6]: 1.45 µM; GI50 [7]: 1.43 µM; inhibition [10]: Active; inhibition [11]: Active; IC50 [3]: 0.52 µM; inhibition [12]: Dose-dependent effect

Question: For `COc1cc(C=C(C#N)C#N)c(-c2c(C=C(C#N)C#N)cc(OC)c(OC)c2OC)cc1OC`, which GI50 [4] is on record?
Answer: 18 µM

Question: And the GI50 [5]?
Answer: 23.2 µM

Question: And the GI50 [6]?
Answer: 15.9 µM

Question: And the GI50 [7]?
Answer: 10.1 µM

Question: What about the IC50 [3] of the same compound?
Answer: 4.16 µM

Question: For `COc1cc(C=C(C#N)C#N)c(-c2cc3c(cc2C=C(C#N)C#N)OCO3)c(OC)c1OC`, which GI50 [4] is on record?
Answer: > 40 µM

Question: And the GI50 [5]?
Answer: > 40 µM

Question: What about the GI50 [6] of the same compound?
Answer: > 40 µM

Question: And the GI50 [7]?
Answer: 19.7 µM
